Blank lines part the entries; values can stand above or below the compound they belong to.
Columns and labels:
[1] = Plasma metabolite profiles; format: in vivo, male CD‐1 mice; conditions: for AUC0‐48 h of radiolabeled component in plasma (% AUC of total RA): pool of 2 mice; for Highest plasma concentration: at 30 min after dosing
[2] = Excretion and mass balance; format: in vivo, male CD‐1 mice
[3] = Metabolite profiles in selected tissues 1 h p.d.; format: in vivo, male CD‐1 mice; conditions: single iv 1 mg/kg, text: % of total radioactivity in the tissue
[4] = Blood/plasma pharmacokinetics of total radiolabeled components; format: in vivo, male CD‐1 mice; conditions: dried blood and plasma; i.v. 1 mg/kg
In short: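 Male albino CD-1 mice (30-36 g, 8-10 weeks) got one i.v. saphenous bolus of 1 mg/kg tritiated test nucleoside in 0.9% NaCl (2 mL/kg, 53-67 MBq/kg) under light isoflurane. EDTA blood was drawn at 0.083-48 h, two samples per mouse, n = 1 per time point. Plasma was spun 3000 g, 10 min, 4°C. Aliquots were dried at 37°C to remove tritiated water, then counted by LSC. Noncompartmental PK was used.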

[5] = Quantitative whole-body autoradiography; format: in vivo, male CD‐1 mice
In short: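 The same single 1 mg/kg i.v. tritium-label dose was given to male CD-1 mice. At 0.167, 1, 2, 24 and 48 h, mice were killed under deep isoflurane and frozen in hexane/dry ice at −70°C. 40 µm whole-body sections were exposed to imaging plates for 2 weeks at room temperature and scanned at 50 µm. Densitometry used blood calibrators. Tissue:blood Cmax/AUClast ratios were derived, AUC by linear trapezoidal rule.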

[6] = Tolerability of the single intravenous administration; format: in vivo; conditions: mice
[7] = male, CD-1, mouse, plasma, iv, 1 mg/kg
[8] = 0–48 h, single iv 1 mg/kg, average of n = 2
[9] = single iv 1 mg/kg, average of n = 2, 1 mg/kg
[10] = single iv 1 mg/kg, average of n = 2

AUC [1, 7]: 0.461 µM·h | concentration at 0.5 h [1, 7]: 38.9 nM | concentration at 1 h [1, 7]: 33.3 nM | concentration at 2 h [1, 7]: 7.1 nM | concentration at 4 h [1, 7]: 22.6 nM | concentration at 8 h [1, 7]: 11.1 nM | concentration at 24 h [1, 7]: 5.7 nM | concentration at 48 h [1, 7]: 9.6 nM | AUC0‐48 h of radiolabeled component in plasma (% AUC of total RA) ([1]; single iv 1 mg/kg): 8.11 % AUC of total RA | Amount of radiolabeled component, total excretion (urine + feces) [2, 8]: 0.0771 % of RA dose | Amount of radiolabeled component in urine (0–48 h) [2, 9]: 0.0771 % of RA dose | Amount of radiolabeled component in heart [3]: 6.81% | Amount of radiolabeled component in liver [3]: 17.8% | Amount of radiolabeled component in lung [3]: 2.41% | Amount of radiolabeled component in spleen [3]: 3.62%
Compound: Nc1cc[nH]c(=O)n1 [Metabolite M2, cytosine]

AUC [1, 7]: 0.0639 µM·h | concentration at 0.5 h [1, 7]: 44 nM | concentration at 2 h [1, 7]: 8.6 nM | concentration at 4 h [1, 7]: 10.3 nM | concentration at 48 h [1, 7]: 0 nM | AUC0‐48 h of radiolabeled component in plasma (% AUC of total RA) ([1]; single iv 1 mg/kg, 1 mg/kg): 1.12 % AUC of total RA | Amount of radiolabeled component, total excretion (urine + feces) [2, 8]: 1.94 % of RA dose | Amount of radiolabeled component in feces (0–48) [2, 10]: 0.102 % of RA dose
Compound: Nc1ccn([C@@H]2O[C@H](CO)[C@@H](O)[C@H]2O)c(=O)n1 [Metabolite M5, cytidine]

Highest plasma concentration [1]: 0.1 µmol/L | AUC [1, 7]: 1.34 µM·h | concentration at 0.083 h [1, 7]: 14.2 nM | concentration at 0.5 h [1, 7]: 144 nM | concentration at 1 h [1, 7]: 109 nM | concentration at 2 h [1, 7]: 87.5 nM | concentration at 4 h [1, 7]: 63.5 nM | concentration at 8 h [1, 7]: 36.8 nM | concentration at 24 h [1, 7]: 14.5 nM | concentration at 48 h [1, 7]: 17.5 nM | AUC0‐48 h of radiolabeled component in plasma (% AUC of total RA) ([1]; single iv 1 mg/kg): 23.6 % AUC of total RA | Amount of radiolabeled component, total excretion (urine + feces) [2, 8]: 4.03 % of RA dose | Amount of radiolabeled component in feces (0–48) [2, 10]: 0.418 % of RA dose | Amount of radiolabeled component in heart [3]: 46.6% | Amount of radiolabeled component in kidney [3]: 89.4% | Amount of radiolabeled component in liver [3]: 28.8% | Amount of radiolabeled component in lung [3]: 83.4% | Amount of radiolabeled component in salivary gland [3]: 90.9% | Amount of radiolabeled component in spleen [3]: 57.9%
Compound: O=c1cc[nH]c(=O)[nH]1 [Metabolite M3, uracil]

Second part, the compound before the results:

Compound: CO[C@@H]1[C@H](O)[C@@H](CO)O[C@H]1n1ccc(=O)[nH]c1=O [2′O‐methyluridine, 2′‐O‐methyluridine]
Tlast of total radiolabeled components [4]: 48 h | Total detected radiolabeled components, concentration in dried plasma ([1]; 0.083 h postdose, single iv 1 mg/kg): 0.446 µmol/L | Total detected radiolabeled components, concentration in dried plasma ([1]; 0.5 h postdose, single iv 1 mg/kg): 0.617 µmol/L | Total detected radiolabeled components, concentration in dried plasma ([1]; 1 h postdose, single iv 1 mg/kg): 0.343 µmol/L | Total detected radiolabeled components, concentration in dried plasma ([1]; 2 h postdose, single iv 1 mg/kg): 0.270 µmol/L | Total detected radiolabeled components, concentration in dried plasma ([1]; 4 h postdose, single iv 1 mg/kg): 0.241 µmol/L | Total detected radiolabeled components, concentration in dried plasma ([1]; 8 h postdose, single iv 1 mg/kg): 0.134 µmol/L | Total detected radiolabeled components, concentration in dried plasma ([1]; 24 h postdose, single iv 1 mg/kg): 0.080 µmol/L | Total detected radiolabeled components, concentration in dried plasma ([1]; 48 h postdose, single iv 1 mg/kg): 0.0781 µmol/L | Time up to which detectable in plasma ([1]; after i.v. dosing 1 mg/kg, LC‐MS‐RA): up to 24 h | AUC0‐48h ratio of total radioactivity over parent compound ([1]; dried plasma): about 17 | clearance ([1]; male, CD-1, mouse, plasma, intravenous, 1 mg/kg): 157 mL/min/kg | AUC [1, 7]: 0.335 µM·h | Cmax [1, 7]: 402 nM | concentration at 0.083 h [1, 7]: 402 nM | concentration at 0.5 h [1, 7]: 119 nM | concentration at 1 h [1, 7]: 22.3 nM | concentration at 2 h [1, 7]: 6 nM | concentration at 4 h [1, 7]: 6.3 nM | concentration at 8 h [1, 7]: 3.6 nM | concentration at 48 h [1, 7]: 6.7 nM | Total detected radiolabeled components, plasma AUC0‐48 h ([1]; single iv 1 mg/kg): 5.69 µM·h | Total detected radiolabeled components, plasma AUC0‐48 h (% AUC of total RA) ([1]; single iv 1 mg/kg): 100 % AUC of total RA | AUC0‐48 h of radiolabeled component in plasma (% AUC of total RA) ([1]; single iv 1 mg/kg): 5.89 % AUC of total RA | Time up to which total radiolabeled components detectable in the brain ([5]; QWBA): up to 48 h | Cmax tissue over blood ratio ([5]; other matrices): smaller than 2 | Share of matrices with AUClast greater than that of blood ([5]; total radiolabeled components): more than 90% | Total detected radioactivity, total excretion (urine + feces) ([2]; 0–48 h, single iv 1 mg/kg): 48.3 % of RA dose | Amount of radiolabeled component, total excretion (urine + feces) [2, 8]: 31.7 % of RA dose | Overall recovery of radioactivity (mass balance) ([2]; 48 h, urine, feces, carcass and tritiated water): 102.3% | Radioactivity in carcass 48 h ([2]; 48 h p.d., single iv 1 mg/kg): 38.6 % of RA dose | Radioactivity in cage wash (0–48) ([2]; single iv 1 mg/kg): 6.81 % of RA dose | Amount of radiolabeled component in urine (0–48 h) [2, 10]: 31.2 % of RA dose | Total detected radioactivity in feces (0–48) [2, 10]: 2.34 % of RA dose | Total detected radioactivity in urine (0–48 h), without cage wash [2, 10]: 45.9 % of RA dose | Amount of radiolabeled component in feces (0–48) [2, 9]: 0.489 % of RA dose | Tolerability [6]: well tolerated

Compound: O=c1ccn([C@@H]2O[C@H](CO)[C@@H](O)[C@H]2O)c(=O)[nH]1 [Metabolite M1, uridine]
Highest plasma concentration [1]: 0.2 µmol/L | AUC [1, 7]: 1.87 µM·h | concentration at 0.083 h [1, 7]: 5.1 nM | concentration at 0.5 h [1, 7]: 170 nM | concentration at 1 h [1, 7]: 108 nM | concentration at 2 h [1, 7]: 130 nM | concentration at 4 h [1, 7]: 104 nM | concentration at 8 h [1, 7]: 43.4 nM | concentration at 24 h [1, 7]: 26.9 nM | concentration at 48 h [1, 7]: 18.8 nM | AUC0‐48 h of radiolabeled component in plasma (% AUC of total RA) ([1]; single iv 1 mg/kg): 32.8 % AUC of total RA | Amount of radiolabeled component, total excretion (urine + feces) [2, 8]: 0.156 % of RA dose | Amount of radiolabeled component in heart [3]: 28.4% | Amount of radiolabeled component in kidney [3]: 10.6% | Amount of radiolabeled component in liver [3]: 47.6% | Amount of radiolabeled component in lung [3]: 2.31% | Amount of radiolabeled component in salivary gland [3]: 6.88% | Amount of radiolabeled component in spleen [3]: 32.9%
